Screens deposited in PubChem BioAssay by Johns Hopkins Ion Channel Center.
A selection: hits, their analogues and other compounds. The true share with any hit is near 2.3%.
TRPC6 inh – inhibitors of mouse TRPC6 channel | Q61143 | HEK293-TRPC6, membrane potential dye, ACh-evoked depolarization; hits give low values | B-score at 10 µM | 1.1% of 310,000 active | AID 2553;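 active means B-score under library mean minus 3 SD, initial fluorescence not abnormally high, positive integrated signal ratio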;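 further: B-score derived from integrated fluorescence ratio over the kinetic read; more negative B-score means stronger inhibition of depolarization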
Target sequence (Q61143 whole entry, looked up): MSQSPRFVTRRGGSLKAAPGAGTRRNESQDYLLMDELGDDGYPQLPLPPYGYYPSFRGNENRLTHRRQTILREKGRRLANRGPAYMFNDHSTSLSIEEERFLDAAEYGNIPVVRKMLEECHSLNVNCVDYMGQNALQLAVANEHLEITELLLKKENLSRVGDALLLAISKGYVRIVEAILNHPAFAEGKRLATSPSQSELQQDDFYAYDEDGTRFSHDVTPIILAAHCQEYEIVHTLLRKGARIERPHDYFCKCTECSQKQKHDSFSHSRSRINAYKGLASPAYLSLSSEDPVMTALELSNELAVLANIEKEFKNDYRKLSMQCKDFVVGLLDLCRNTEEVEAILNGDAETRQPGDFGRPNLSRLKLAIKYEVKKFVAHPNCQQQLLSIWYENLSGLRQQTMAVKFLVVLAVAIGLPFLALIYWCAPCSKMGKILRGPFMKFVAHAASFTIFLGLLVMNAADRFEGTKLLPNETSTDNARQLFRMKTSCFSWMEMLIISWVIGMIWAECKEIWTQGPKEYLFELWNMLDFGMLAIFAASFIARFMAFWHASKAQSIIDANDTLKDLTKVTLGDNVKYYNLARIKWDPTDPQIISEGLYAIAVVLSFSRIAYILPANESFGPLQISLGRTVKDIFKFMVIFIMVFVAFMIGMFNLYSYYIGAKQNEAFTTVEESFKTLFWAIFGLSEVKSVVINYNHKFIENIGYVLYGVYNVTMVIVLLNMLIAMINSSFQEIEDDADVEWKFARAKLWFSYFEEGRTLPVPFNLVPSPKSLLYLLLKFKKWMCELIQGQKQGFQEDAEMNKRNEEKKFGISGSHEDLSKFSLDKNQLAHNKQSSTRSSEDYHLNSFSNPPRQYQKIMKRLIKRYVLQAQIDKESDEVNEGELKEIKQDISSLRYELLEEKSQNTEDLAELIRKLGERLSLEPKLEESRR
TRPC4 block – blocks the mouse TRPC4 cation channel; Q9QUQ5; HEK293 TRPC4beta/mu-opioid, DAMGO-evoked Fluo4 calcium flux; hits give low values; B-score at 10 µM; 0.39% of 300,000 active; AID 2247;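 active means B-score over 3 SD under the library average, no early fluorescence shift, positive overall ratio signal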
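Test system – stable TRPC4beta/mu-opioid receptor HEK293 cells · Probe or stimulus – DAMGO, a submaximal dose followed by a maximal one · Dosing – one concentration per compound · Signal – Fluo4 calcium fluorescence by kinetic imaging, 5 s 1 Hz baseline · Evaluation – per-well B score of integrated baseline-normalized Fluo4 ratio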
TRPC4 potent – allosterically enhances the mouse TRPC4 cation channel | Q9QUQ5 | HEK293 TRPC4beta/mu-opioid, DAMGO EC20, Fluo-4 Ca2+ flux; hits give high values | B-score at 10 µM | 0.42% of 310,000 active | AID 2227;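 active means B-score of calcium response area above 5 SD of library B-scores, with initial fluorescence ratio within 5 SD of library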;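 further: B-score of integrated fluorescence ratio over time as area under calcium response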
TRPC6 act – mouse TRPC6 channel activation; 0.13% of 310,000 active; B-score at 10 µM; HEK293-TRPC6 membrane potential dye fluorescence; hits give high values;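 active means B-score of the integrated fluorescence ratio above library mean plus 3 SD, and starting fluorescence ratio within library mean plus 5 SD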;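 further: higher score means more depolarization so channel activation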
TRPC4 agonist – activators of mouse TRPC4 channel | Q9QUQ5 | HEK293 TRPC4beta/mu-opioid, Fluo4 calcium fluorescence; hits give high values | B-score at 10 µM | 0.49% of 310,000 active;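 active means B-score above 5 SD of library B-scores, and initial fluorescence ratio not above library mean plus 5 SD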;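 further: positive B-score marks a calcium rise read as TRPC4 activation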
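Assay system: HEK293 stable line with TRPC4beta plus mu-opioid receptor. Times: dye 45 min RT, read 110 s. Measured by: kinetic Fluo4 calcium fluorescence. Measure: B score of integrated ratio. Controls: assay buffer as low control, maximal DAMGO as high control.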
Starred values were filed as active, the others as inactive; i = inactive.

SMILES | TRPC6 inh | TRPC4 block | TRPC4 potent | TRPC6 act | TRPC4 agonist
CCCCN1C(=O)C(=Nc2cccc3cnccc23)c2ccccc21 | i | i | 20* | i | i
CC(=O)C1=C(c2ccc(Br)cc2)C(=O)c2ccccc2C1=O | i | i | 35* | i | i
Cc1cc(CNC(=O)C(C)Cc2ccccc2)nn1C (centres undefined) | i | i | i | i | i
CC1=C(C(=O)c2ccccc2)C(c2ccc(OC(F)F)cc2)NC(=S)N1 (centres undefined) | i | i | i | i | i
C=CCNC(=O)c1cc2c(=O)n3cc(C)ccc3nc2nc1NCC1CCCO1 (centres undefined) | -5.9* | i | i | i | i
CCCCc1nnc(NC(=O)CSc2nc(O)c(Cc3ccccc3)c(=O)[nH]2)s1 | i | i | i | i | i
CCCCC(=O)NNC(=S)NC(=O)c1ccc(C)cc1 | i | i | i | i | 240*
CC[C@@H](C(=O)[C@@H](C)[C@@H](O)[C@H](C)CCc1ccc(C)c(O)c1C(=O)O)[C@H]1O[C@](CC)([C@H]2CC[C@](O)(CC)[C@H](C)O2)C[C@@H]1C | i | i | i | i | 160*
CCCCN(C(=O)c1cccc2c(=O)c(C)c(-c3ccccc3)oc12)c1ccccc1 | i | i | 32* | i | i
Cc1ccccc1Cn1c(CN2CCc3ccccc3C2)nc2c1c(=O)n(C)c(=O)n2C | i | i | 119* | i | 52*
O=C(COc1ccc(Br)cc1)c1ccc2c(c1)CCCC2 | i | i | 12* | i | i
Cc1cccc(OCCCCc2c(C)n[nH]c2C)c1C | i | -8* | i | i | i
O=C(c1ccc2c(c1)OCO2)C1CCCN(Cc2ccccc2OC(F)F)C1 (centres undefined) | i | -7* | i | i | i
COc1ccc(-c2csc(NC(=O)Cc3cccc4ccccc34)c2C(=O)O)cc1 | i | -7* | i | i | i
CN1CCN(CC(=O)Nc2c(C#N)cnn2-c2ccccc2)CC1 | i | i | i | i | 59*
Cc1ccc(S(=O)(=O)Nc2ccc(S(=O)(=O)N3CCOCC3)cc2)cc1[N+](=O)[O-] | i | i | i | i | i
CC(=O)n1c(-c2ccccc2)c(-c2ccccc2)n(C)c1=O | i | i | i | i | i
CC(Cl)C(=O)Nc1cc(C(F)(F)F)ccc1N1CCOCC1 (centres undefined) | i | i | i | i | i
Cc1cc(C)nc(NNS(=O)(=O)c2ccc(F)c(Cl)c2)n1 | i | i | 17* | i | i
O=C(NC(=S)NNC(=O)c1ccccc1[N+](=O)[O-])c1ccc(Br)cc1 | i | i | i | i | 142*
CC(Oc1ccccc1)C(=O)N1CCN(c2ccc(N3CCCCC3)nn2)CC1 (centres undefined) | i | i | i | i | i
NC(N)=NN=C1CCCCCCCCCCC1 | i | i | i | i | 49*
Cc1cccc(CC(Cc2nc3ccccc3[nH]2)c2nc3ccccc3[nH]2)c1 (centres undefined) | i | i | i | i | i
COc1cc(S(=O)(=O)Nc2cccc(C)c2)ccc1NC(=O)c1cccnc1 | i | i | i | i | i
COc1ccc(CN2CCN(Cc3ccc(C)cc3)CC2)c(OC)c1 | i | i | i | i | i
SMILES | TRPC6 inh | TRPC4 block | TRPC4 potent | TRPC6 act | TRPC4 agonist
O=C(CCC1CCCN(C(=O)CCCc2ccccc2)C1)N1CCN(c2ccccn2)CC1 (centres undefined) | i | i | i | i | i
COc1ccc([N+](=O)[O-])cc1NCc1cccnc1 | i | i | i | i | i
C=CCNC(=O)/C(=C/c1cccc([N+](=O)[O-])c1)NC(=O)c1ccccc1 | i | i | i | i | i
CN1CCCN(C(=O)c2cc(-c3ccc(Cl)c(Cl)c3Cl)nc3ccccc23)CC1 | i | i | i | i | 52*
Cc1ccc(C)c2nc3sc(C(=O)O)cc3cc12 | i | -7* | i | i | i
CCC(C(=O)Nc1ccccc1OC)n1c(C(=O)OC)cc2ccsc21 (centres undefined) | i | i | 15* | i | i
COc1ccc(CCNC(=O)Cn2cnc3c(cnn3C(C)(C)C)c2=O)cc1OC | i | i | 26* | i | i
Cc1cc(Nc2ccc([N+](=O)[O-])cc2)c2ccccc2n1 | i | i | i | i | i
O=C(CN1CCCN(S(=O)(=O)c2ccc(F)cc2)CC1)Nc1ccccc1Br | i | -6* | i | i | i
O=C(Nc1ccc2c(c1)OCO2)N1CCN(c2ncccn2)CC1 | i | i | i | i | i
COc1ccc(Cn2nnnc2C(c2cc3cc(C)ccc3[nH]c2=O)N2CCN(C)CC2)cc1 (centres undefined) | i | -7* | i | i | i
CC(C)CCN(C(=O)Nc1ccccc1)C(C)c1cccs1 (centres undefined) | i | i | i | i | i
Cc1cc(OCCN2CCCCC2)nc2ccccc12 | i | i | 17* | i | i
CCN(CC(=O)N1CCOCC1)S(=O)(=O)c1ccc2ccccc2c1 | i | i | i | i | i
CCCCCCCCC[n+]1cccc2c3ccccc3ccc21 | -5.7* | i | i | i | i
O=C(Cc1cccs1)NNC(=S)NC(=O)c1ccc(F)c(F)c1 | i | i | i | i | 60*
COc1cc(CNC2CCCC2)c(Br)cc1OC1CCCC1 | i | -7* | i | i | i
O=C(CN1CCCCCC1)Nc1ccccc1Oc1ccccc1 | i | -6* | i | i | i
CNCCOc1ccccc1-c1ccccc1 | i | i | i | i | i
CCCc1cc(=O)[nH]c(Nc2ccc3c(c2)OCCO3)n1 | i | i | i | i | i
CCCCCCOc1ccc(N2C(=O)CC(N3CCN(CCN=CC4=C(O)CC(C)(C)CC4=O)CC3)C2=O)cc1 (centres undefined) | i | i | i | i | i
CC(OC(=O)C1=COCCO1)C(=O)Nc1ccc(Cl)cn1 (centres undefined) | i | i | i | i | i
CCOC(=O)C1CCCN(CC(=O)c2ccc(F)cc2)C1 (centres undefined) | i | i | i | i | 81*
COc1ccc(C(=O)NCCn2cc(SCC(N)=O)c3ccccc32)cc1 | i | i | i | i | i
O=C1CN=C(Nc2cccc(C(F)(F)F)c2)N1C1CCCC1 | i | -6* | i | i | i
